# Assay results from different studies.
# Protocols differ between the studies behind these lines.
# Effect on: enzyme activity
# Action: inhibitor
# YCK2: Serine/threonine protein kinase YCK2 (YCK2, Candida albicans, UniProt A0A1D8PKB4)
# EGFR: Epidermal growth factor receptor (EGFR, Homo sapiens, UniProt P00533)
# CDK6 with cyclin D3: Cyclin-dependent kinase 6, with cyclin D3 (CDK6, Homo sapiens, UniProt Q00534)
# CA2: Carbonic anhydrase 2 (CA2, Bos taurus, UniProt P00921)
# MTOR: Serine/threonine-protein kinase mTOR (MTOR, Homo sapiens, UniProt P42345)
SMILES,target,test,IC50 [µM]
Cn1cc(-c2ccnc3ccccc23)c(-c2ccccn2)n1,YCK2,ADP detection,0.55
CNC(c1ccccc1)c1c(N)[nH]c(=O)[nH]c1=O (stereo not drawn),EGFR,,4.6
NS(=O)(=O)c1ccc(-n2nc(C(=O)NN=Cc3ccccc3O)cc2-c2ccccc2)cc1,"Serine/threonine-protein kinase B-raf (BRAF, Homo sapiens, UniProt P15056, V600E)",,17.5
c1ccc(-c2[nH]ccc2-c2ccnc3ccccc23)nc1,YCK2,ADP detection,4.9
CNS(=O)(=O)c1ccc(Nc2ncc(C(F)(F)F)c(N3CCCC(C)(O)C3)n2)c(C)c1 (stereo not drawn),CDK6 with cyclin D3,radiometric,4.32
COc1ccc(N2CCN(Cc3cn4c(-c5ccc(Br)cc5)nnc4s3)CC2)cc1,"Ferroptosis suppressor protein 1 (AIFM2, Homo sapiens, UniProt Q9BRQ8)",absorbance,0.034
CCCCNC(c1ccccc1)c1c(N)[nH]c(=O)[nH]c1=O (stereo not drawn),EGFR,,0.988
COc1cc(-c2[nH]c(=S)nc3nc(Nc4ccc(S(N)(=O)=O)cc4)sc23)ccc1O,CA2,absorbance,0.0795
O=C1C[C@@H](c2ccc(O)cc2)Oc2cc(O)cc(O)c21,CA2,absorbance,68.9
Cc1cc2c(C(N)=O)c(N)n(-c3c(C)ccc(O)c3C)c2nc1C,"Serine/threonine-protein kinase B-raf (BRAF, Homo sapiens, UniProt P15056)",ADP detection,0.0153
N#Cc1ccc(NC(=O)Nc2ccccc2)cc1,"SRSF protein kinase 3 (SRPK3, Homo sapiens, UniProt Q9UPE1)",FRET,5.7
Cc1cc(O)c(-c2ccc([C@@H](C)CN(C)C)cc2)c2c1[nH]c(=O)c1sccc12,"Cyclin-dependent kinase 6, with cyclin D1 (CDK6, Homo sapiens, UniProt Q00534)",,> 1
O=C(/C=C/c1ccc(F)cc1)c1nc2ccccc2n1Cc1cn([C@@H]2OC[C@@H](O)[C@H](O)[C@H]2O)nn1,EGFR,,0.075
c1ccc(Cn2cc(-c3ccnc4ccccc34)c(-c3ccccn3)n2)cc1,YCK2,ADP detection,1
Cc1cc(S(=O)(=O)NCCO[C@H]2CC[C@H](CN3CCC(c4ccn5c(N6CCC(=O)NC6=O)cnc5c4)CC3)CC2)ccc1Nc1ncc2cc(Cl)c(=O)n(C3CCCC3)c2n1,CDK6 with cyclin D3,radiometric,0.153
Nc1cnccc1Nc1ccc(Cl)c(Cl)c1,"DNA-3-methyladenine glycosylase (Homo sapiens, UniProt P29372)",,> 99
O=C1/C(=C/c2ccc3ccccc3c2O)NC(=S)N1c1ccccc1,EGFR,ELISA,0.183
COc1c(Cl)cccc1Nc1c(-c2ccncc2OC[C@@H]2COCCO2)[nH]c2c1C(=O)NCC2,EGFR,TR-FRET,< 0.0005
c1ccc(-c2n[nH]cc2-c2ccncc2)nc1,YCK2,ADP detection,0.52
COc1ccc(-c2ccc3c(N4CCOC[C@@H]4C)nc(N4CCOC[C@@H]4C)nc3n2)cc1C(=O)NCCOCCOCCOCCONC(=O)c1ccc(F)c(F)c1Nc1ccc(I)cc1F,MTOR,FRET,0.028 to 0.04
O=C1C(=O)N(CCn2ncc3c(=O)[nH]cnc32)c2ccc(Cl)cc21,CDK6 with cyclin D3,ADP detection,0.603
CC(=O)c1nc2ccccc2n1Cc1cn([C@@H]2O[C@H](CO)[C@H](O)[C@H](O)[C@H]2O)nn1,EGFR,,0.324
CNS(=O)(=O)c1ccc(Nc2ncc(C(F)(F)F)c([C@H]3CC[C@](C)(O)CC3)n2)c(C)c1,CDK6 with cyclin D3,radiometric,0.715
COc1ccc(-c2ccc3c(N4CCOC[C@@H]4C)nc(N4CCOC[C@@H]4C)nc3n2)cc1COCCOCCOCCOCCONC(=O)c1ccc(F)c(F)c1Nc1ccc(I)cc1F,MTOR,FRET,0.028 to 0.04
